pIC50, pKi: −log10 of the molar value.

The test system of one data set is Plasma. The experiment in a line: Fraction unbound in rat plasma by equilibrium dialysis method. The class given is ADME, cell-free.
For the compound `Fc1cc(CN2CCO[C@H](COc3ccccc3)C2)ccc1Cl`, the Fu is listed as 0.012.

As to `Fc1cc(CN2CCO[C@H](COc3ccccc3)C2)ccc1C(F)(F)F`, the Fu came out at 0.007.

Test system in another data set: not listed separately
Kind of data set: Fraction unbound in human plasma by equilibrium dialysis method. The class given is ADME, cell-free. In general terms: Equilibrium dialysis compares concentrations on both sides of a semipermeable membrane.
On to `Fc1cc(CN2CCO[C@H](COc3ccccc3)C2)ccc1Cl`, for which the Fu turned out to be 0.006.

Compound `Fc1cc(CN2CCO[C@H](COc3ccccc3)C2)ccc1C(F)(F)F` showed a Fu of 0.002.

Another data set has as its target T1, D(4) dopamine receptor (Homo sapiens, UniProt P21917).
T1 sequence (P21917 whole entry): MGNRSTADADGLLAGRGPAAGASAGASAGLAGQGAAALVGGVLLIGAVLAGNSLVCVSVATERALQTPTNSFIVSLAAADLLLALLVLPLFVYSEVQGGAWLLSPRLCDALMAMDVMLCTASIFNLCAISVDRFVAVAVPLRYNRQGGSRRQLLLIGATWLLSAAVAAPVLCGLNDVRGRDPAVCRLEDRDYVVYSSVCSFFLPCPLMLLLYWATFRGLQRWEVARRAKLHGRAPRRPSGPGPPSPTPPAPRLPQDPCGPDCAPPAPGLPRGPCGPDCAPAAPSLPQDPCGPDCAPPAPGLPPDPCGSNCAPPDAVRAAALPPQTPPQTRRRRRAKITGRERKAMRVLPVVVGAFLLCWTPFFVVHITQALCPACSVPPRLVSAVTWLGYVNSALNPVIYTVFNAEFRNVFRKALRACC
Kind of data set: Displacement of [3H]-Spiperone from human recombinant dopamine D4 receptor expressed in CHOK1 cells. In kind it is cell-based, CHO-K1. The method, boiled down: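 Radioligand binding at human D4 receptor using [3H]-spiperone, run as a contract assay in duplicate. IC50 and Ki were derived from concentration–response data. Single-point values are % inhibition of specific binding at 10 µM test compound.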
Background: Loss of bound radioactivity is the signal in a displacement assay; it reports binding, not function.
As usually defined, the pIC50 is the IC50 on a negative log10 scale, so that one unit is a factor of ten. A word on the pKi: it is the negative decadic logarithm of the Ki, by convention in mol/L. In the case of `COc1cc(CN2CCO[C@H](COc3ccccc3)C2)ccc1F`, the pIC50 was 7.38 and the pKi is 7.94.

Consider `COc1ccc(CN2CCO[C@H](COc3ccc(OC)cc3)C2)cc1`, for which the pIC50 was 6.42 and the pKi is 6.96.

For the compound `Fc1cc(CN2CCO[C@H](COc3ccccc3)C2)ccc1Cl`, the pIC50 is 7.16 and the pKi is 7.72.

Consider `CSc1ccc(CN2CCO[C@H](COc3ccccc3)C2)cc1`, for which the pIC50 was 7.24 and the pKi was 7.79.

Regarding `Fc1ccc(CN2CCO[C@H](COc3ccccc3)C2)cc1Cl`, the pIC50 is 7.21 and the negative-log Ki (pKi) was 6.77.

With `COc1cccc(OC[C@@H]2CN(Cc3ccc(Cl)cc3)CCO2)c1`, the pIC50 is 6.89 and the pKi is 7.44.

Regarding `Fc1ccc(CN2CCO[C@H](COc3ccccc3)C2)cc1C(F)(F)F`, the negative logarithm of the IC50 (pIC50) is 6.49 and the pKi is 7.05.

As for `Clc1ccc(CN2CCO[C@H](COc3ccccn3)C2)cc1`, the pIC50 is 5.58 and the pKi was 6.14.

Regarding `COc1ccc(CN2CCO[C@H](COc3ccccc3)C2)cc1`, the pIC50 is 6.80 and the pKi was 7.36.

Take `c1ccc(OC[C@@H]2CN(Cc3ccc4ccccc4c3)CCO2)cc1`: the pIC50 was 7.19 and the pKi is 7.75.

Turning to `COc1ccc(CN2CCO[C@H](COc3cccnc3)C2)cc1`, the pIC50 was 6.68 and the pKi is 7.23.

For `COc1ccc(CN2CCO[C@H](COc3cccc(F)c3)C2)cc1`, the pIC50 was 7.04 and the pKi is 7.59.

In the case of `COc1cc(CN2CCO[C@H](COc3cccc(C#N)c3)C2)ccc1Cl`, the pIC50 is 7.00 and the pKi was 7.55.

Consider `FC1(F)Oc2ccc(CN3CCO[C@H](COc4ccccc4)C3)cc2O1`, for which the pIC50 was 6.59 and the pKi was 7.14.

As for `Fc1cccc2[nH]cc(CN3CCO[C@H](COc4ccccc4)C3)c12`, the pIC50 is 5.42 and the pKi was 5.97.

In the case of `Clc1ccc2[nH]cc(CN3CCO[C@H](COc4ccccc4)C3)c2c1`, the pIC50 is 6.89 and the pKi was 7.43.

Take `c1ccc(OC[C@@H]2CN(Cc3ccc4ccccc4n3)CCO2)cc1`: the pIC50 was 5.95 and the pKi is 6.51.

As to `Fc1ccc(CN2CCO[C@H](COc3ccccc3)C2)cc1F`, the pIC50 was 6.28 and the pKi was 6.82.

As to `COc1ccc(CN2CCO[C@H](COc3ccccc3)C2)cc1OC`, the pIC50 is 6.82 and the pKi is 7.37.

As for `Fc1cc(CN2CCO[C@H](COc3ccccc3)C2)ccc1C(F)(F)F`, the pIC50 is 7.24 and the pKi is 7.79.

Consider `COc1ccc(CN2CCO[C@H](COc3cccc(F)n3)C2)cc1Cl`, for which the pIC50 was 6.59 and the pKi was 7.14.

Consider `FC(F)(F)Oc1ccc(CN2CCO[C@H](COc3ccccc3)C2)cc1`, for which the pIC50 was 6.74 and the pKi is 7.29.

`c1ccc(OC[C@@H]2CN(Cc3cccc4cc[nH]c34)CCO2)cc1`: the pIC50 is 6.89 and the pKi is 7.43.

In the case of `Fc1cccc(OC[C@@H]2CN(Cc3ccc(Cl)cc3)CCO2)n1`, the pIC50 was 6.34 and the pKi is 6.89.

As to `COc1ccc2[nH]cc(CN3CCO[C@H](COc4ccccc4)C3)c2c1`, the pIC50 was 6.34 and the pKi is 6.89.

In the case of `Clc1ccc(CN2CCO[C@H](COc3cccnc3)C2)cc1`, the pIC50 is 6.99 and the pKi is 7.33.

On to `COc1ccc(OC[C@@H]2CN(Cc3ccc(Cl)cc3)CCO2)cc1`, for which the pIC50 is 6.82 and the pKi was 7.38.

On to `COc1ccc(CN2CCO[C@H](COc3cccc(C#N)c3)C2)cc1Cl`, for which the pIC50 is 6.89 and the pKi is 7.44.

The values are drawn from ChEMBL document CHEMBL3792377, “Synthesis and characterization of a series of chiral alkoxymethyl morpholine analogs as dopamine receptor 4 (D4R) antagonists” (Bioorg Med Chem Lett, 2016).
